Laboratory results: PubChem BioAssay AID624466 (The Scripps Research Institute Molecular Screening Center, 2012)
In all, about 360,000 compounds went through this assay and about 5,400 (1.5%) were called active. What follows is part of a selection rich in actives, with near analogues and random picks from the rest. A number with no mark means an inactive call.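 The calls were made as follows: active = inhibition above a per-plate cutoff, the mean inhibition of test compounds on that plate plus 3 SD (cut at about 49% in these data); inactive = the rest.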

What follows are molecules tested against Trace amine-associated receptor 1 (Homo sapiens) (UniProt Q96RJ0) (assay: human TAAR1 antagonists, primary screen, Fluo-8 calcium fluorescence, CHO RD-HGA16 cells (AID 624466;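 also: 0% = DMSO plus EC80 beta-PEA response and 100% = DMSO alone without agonist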)). Settings: CHO RD-HGA16 TAAR1, Fluo-8 calcium fluorescence, antagonist; at 3 µM; hits give high values.
Chain of Trace amine-associated receptor 1 (Homo sapiens) (Q96RJ0 whole entry, looked up): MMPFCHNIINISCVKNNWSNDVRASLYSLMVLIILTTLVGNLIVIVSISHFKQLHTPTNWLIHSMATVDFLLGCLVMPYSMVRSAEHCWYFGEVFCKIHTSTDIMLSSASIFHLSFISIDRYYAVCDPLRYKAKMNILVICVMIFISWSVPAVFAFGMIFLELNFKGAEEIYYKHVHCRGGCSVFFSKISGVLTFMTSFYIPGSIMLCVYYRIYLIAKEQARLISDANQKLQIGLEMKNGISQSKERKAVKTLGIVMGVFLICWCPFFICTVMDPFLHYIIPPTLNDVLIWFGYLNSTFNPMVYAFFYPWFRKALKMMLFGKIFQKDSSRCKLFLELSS
Summary of the method: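 Material: RD-HGA16 CHO cells with stable hTAAR1 and Gα16; Dosing: single nominal final test compound concentration of 3 µM; Schedule: seeding 17-24 h prior, 75-min 37 °C, 30-min RT dye loading; Detection: kinetic Fluo-8 calcium fluorescence measurement; Measure: % inhibition from peak post-agonist over basal fluorescence ratio; Benchmarks: vehicle and agonist controls.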

Structure (SMILES)	inhibition
O=C(NCCN1CCOCC1)/C(=C/c1ccc(F)cc1)NC(=O)c1ccccc1	1.45%
Cc1[nH]c2ccccc2c1C(=O)c1cc([C@H](NC(=O)OC(C)(C)C)C(C)C)sc1N	-5.4%
CCCCNC(=O)CSc1nc2ccc(NC(=O)CSc3nnc(COc4ccccc4C)n3C)cc2s1	23.6%
CN=C(NC#N)NCCSCc1nc[nH]c1C	-15.6%
c1ccc2c(CCN3CCNC[C@H]3Cc3cccc4ccccc34)cccc2c1	23.8%
Cc1cc(Nc2ccc(Br)cc2F)n2ncnc2n1	-22.8%
CCOc1ccc(NC(=O)[C@H](C)NC(=O)C2CC(=O)N(c3ccc(OC)cc3)C2)cc1 (stereo partly specified)	-34.6%
COc1ccc(S(=O)(=O)N2CCOC2CNC(=O)C(=O)NCc2ccncc2)cc1C (stereo unspecified)	-15.9%
O=C1/C(=C\c2ccc([N+](=O)[O-])cc2)CS(=O)(=O)C/C1=C/c1ccc([N+](=O)[O-])cc1	36.7%
O=C(O)C1CCCN1S(=O)(=O)c1ccc(Br)cc1 (stereo unspecified)	-6.42%
Cc1ccc(S(=O)(=O)N2CCCC2C(=O)NCc2ccco2)cc1 (stereo unspecified)	-5.82%
CCCCCn1nnnc1-c1nc2cc3ccccc3cc2[nH]c1=O	21.1%
O=C(NNc1c2ccccc2nc2ccccc12)c1cc2ccccc2cc1O	65.3% (active)
S=C(Nc1ccc(Br)cc1)NC1CCN(Cc2ccccc2)CC1	51.4% (active)
CCOc1ccc(NS(=O)(=O)c2cc(C)c(C)cc2C)cc1	18.6%
S=C(NCCCc1cnc[nH]1)NCCCN(Cc1ccc(Cl)c(Cl)c1)c1ccc(Br)cn1	51.9% (active)
O=C1/C(=C/c2cccs2)SC(=S)N1C1CCS(=O)(=O)C1 (stereo unspecified)	-5.52%
Cn1c(=O)n(C)c(=O)n(CC(=O)N2CCCCC2)c1=O	-10.7%
O=C(c1ccc(Cl)c(S(=O)(=O)N2CCCCC2)c1)N1CCCCCC1	-4.7%

Structure (SMILES)	inhibition
COc1ccc(OC)c2[nH]c(=O)c(CCNC(=O)C(=O)c3c[nH]c4ccccc34)cc12	64.7% (active)
C=CCC[C@@H](Cc1ccc(F)cc1)C(=O)O[C@H](CNC(=O)[C@H](CC=C)CC(=O)N(CCO)Cc1ccccc1)c1ccccc1	75.5% (active)
CC(=O)Nc1ccc(NC(=O)COC(=O)C2CCC(C(C)(C)C)CC2)cc1 (stereo unspecified)	65.2% (active)
CN1CCN(C(=O)C2=C[C@H](c3ccc4c(c3)OCO4)C[C@H](OCc3ccc(CO)cc3)O2)CC1	18.1%
COc1cccc(CC2(CO)CCN(Cc3cnc(-c4cccc(C)c4)nc3)CC2)c1	5.01%
CCOc1ccc(CCN2C(=O)C(=O)N([C@@H](Cc3ccc(O)cc3)CN3CCC[C@H]3CN3C(=O)C(=O)NC[C@@H]3CC(C)C)C[C@@H]2Cc2ccccc2)cc1	-8.01%
CC(C)c1c(C(=O)N/N=C/c2ccccc2C(=O)O)nnn1-c1nonc1N	-11.8%
CSCCC(NC(=O)COc1ccccc1)C(=O)Nc1ccc(C)cc1 (stereo unspecified)	-10.3%
CCOc1cc(/C=N/NC(=O)c2cc(-c3ccccc3)nc3ccccc23)ccc1O	51.5% (active)
Nc1nnc(SCC(=O)Nc2ccc3nc(SCC(=O)Nc4ccccc4)sc3c2)s1	48.9% (active)
Cc1cc2nc3c(=O)[nH]c(=O)nc-3n(C[C@H](O)[C@H](O)[C@H](O)CO)c2cc1C	18.8%
CC(=O)N1CCN(Cc2cc(=O)oc3cc(C)ccc23)CC1	-3.73%
Clc1cccc2c1C1CC2CCN1Cc1ccccc1 (stereo unspecified)	-3.53%
COc1ccc(-c2cc3nc(C)c(CCC(=O)NC(C)CCc4ccco4)c(C)n3n2)c(OC)c1 (stereo unspecified)	8.4%
CN(Cc1ccccc1)C(=O)[C@@H]1CCCN1C(=O)[C@@H]1CCCN1C(=O)c1c(F)cccc1F	-1.21%
CCOC(=O)c1cc(-c2ccc(Cl)s2)nc2c1c(C)nn2C	1.4%
CC(=O)c1c(C)[nH]c(C(=O)COC(=O)c2cccs2)c1C	36%
COc1ccc2sc(-c3ccc(S(C)(=O)=O)cc3)c(-c3ccc(C(N)=O)cc3)c2c1	50.5% (active)
O=S1(=O)CCO[C@H]2Cc3ccccc3[C@H]2N1Cc1ccccc1	9.98%

Structure (SMILES)	inhibition
Nc1nonc1-n1nnc(C(=O)N/N=C/C2CCCCC2)c1-c1ccccc1	-20.6%
CN(CC(=O)Nc1ccccc1Cl)C(=O)c1ccccc1SCC(=O)N1CCCC1	-6.53%
Cc1ccccc1CN1C(=O)CSCC1(C)C(=O)Nc1c(C)cccc1C (stereo unspecified)	-0.37%
CC(C)CNc1cccc2c1S(=O)(=O)N[C@H](CC(C)C)CO2	-8.78%
O=C(NC1CCCCC1)C(c1cc2ccccc2o1)n1c(=O)c(-c2ccco2)nc2ccccc21 (stereo unspecified)	-22.4%
O=C(CCN1CCN(c2ccccc2)CC1)NNC(=S)Nc1ccccc1	-13.7%
Cc1onc(-c2c(F)cccc2Cl)c1C(=O)Nc1cccc(S(=O)(=O)N2CCCCC2)c1	60.4% (active)
Cc1nc(SCC(=O)c2ccccc2)c([N+](=O)[O-])[nH]1	8.14%
COC(=O)[C@]12CCCCC=C1N(Cc1ccc3c(c1)OCO3)C(=O)[C@H](CC(=O)N1CCOCC1)C2	2.33%
COc1cc(OC)cc(-c2sc3ccc(OC)cc3c2-c2ccc3cc[nH]c3c2)c1	-5.68%
Cc1cccc(N2CCN(Cc3nc(C4CC4)no3)CC2)n1	-31.7%
CC(C)(C)NC(=O)c1cccc(NC(=O)Cc2ccc(Br)cc2)c1	-5.95%
Cn1c(C(=O)N2CCC(C(N)=O)CC2)cc2c(=O)n(C)c3ccccc3c21	-11.2%
CCOc1cc(-c2nc3cc(C)ccn3c2NCC2CCCO2)ccc1O (stereo unspecified)	24.7%
O=C1C(Sc2cccc(F)c2)=C[C@@]2(O)CC[C@@H](O)[C@]1(Sc1cccc(F)c1)[C@H]2O	1.99%
CCOc1ccc(C(=O)Nc2ccc(CN3CCOCC3)cc2)cc1Cl	3.95%
CC(NC(=O)c1ccccc1)C(=O)OCC(=O)Nc1cccc(S(=O)(=O)N2CCCC2)c1 (stereo unspecified)	-4.21%
CCCCCCc1cc2cc(-c3nnc(-c4cccc(OC)c4)o3)c(=O)oc2cc1O	15.5%
